Compounds with a hit are over-represented: about 5.7% of the library has one in this group of screens.
Mdm2 MdmX PPI = inhibitors of human Mdm2-MdmX association, primary screen, cell-based, luminescence, split luciferase, SaOS-2, uHTS | Protein Mdm4 (Homo sapiens) + E3 ubiquitin-protein ligase Mdm2 (Homo sapiens), … | SaOS-2 split-luciferase Mdm2/MdmX complementation | 330,000 tested, 3% active | inhibition, % at 8 µM;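 active means inhibition of at least 50% at 8 µM in the primary screen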
Target sequence (O15151 whole entry, looked up): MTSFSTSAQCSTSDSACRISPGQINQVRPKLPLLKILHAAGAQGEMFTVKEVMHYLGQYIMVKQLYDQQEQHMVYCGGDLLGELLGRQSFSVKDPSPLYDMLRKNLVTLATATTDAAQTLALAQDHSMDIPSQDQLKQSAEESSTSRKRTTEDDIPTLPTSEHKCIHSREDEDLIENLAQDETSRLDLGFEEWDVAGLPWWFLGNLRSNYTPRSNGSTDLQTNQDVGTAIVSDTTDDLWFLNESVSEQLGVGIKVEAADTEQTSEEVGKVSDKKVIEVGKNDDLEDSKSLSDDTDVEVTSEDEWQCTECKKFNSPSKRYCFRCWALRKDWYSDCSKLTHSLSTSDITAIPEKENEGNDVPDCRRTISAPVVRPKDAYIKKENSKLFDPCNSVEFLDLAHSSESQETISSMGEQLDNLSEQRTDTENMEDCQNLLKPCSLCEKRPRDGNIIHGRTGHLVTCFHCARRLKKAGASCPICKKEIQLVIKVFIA
Target sequence (Q00987 whole entry, looked up): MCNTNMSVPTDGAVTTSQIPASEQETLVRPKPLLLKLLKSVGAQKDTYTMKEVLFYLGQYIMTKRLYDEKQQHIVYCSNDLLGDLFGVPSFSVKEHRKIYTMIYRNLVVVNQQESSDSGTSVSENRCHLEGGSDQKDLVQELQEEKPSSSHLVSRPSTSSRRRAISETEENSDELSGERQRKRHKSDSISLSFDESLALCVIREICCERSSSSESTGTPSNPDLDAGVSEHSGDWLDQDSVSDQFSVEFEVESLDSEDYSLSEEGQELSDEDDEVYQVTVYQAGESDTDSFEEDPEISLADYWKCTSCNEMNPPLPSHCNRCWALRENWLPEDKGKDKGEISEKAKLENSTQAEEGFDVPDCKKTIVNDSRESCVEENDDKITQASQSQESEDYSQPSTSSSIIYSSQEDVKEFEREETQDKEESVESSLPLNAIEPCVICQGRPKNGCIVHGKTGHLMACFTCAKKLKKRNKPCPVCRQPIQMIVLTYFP
Calb FLC = C. albicans growth inhibition with fluconazole, primary screen, CaCi-2 strain, Alamar Blue fluorescence; C. albicans CaCi-2 (fluconazole-resistant clinical isolate) + fluconazole, 48 h; growth inhibition, % (no concentration beside the values); 300,000 tested, 0.57% active; AID 1979, 2009;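 active means growth inhibition above about 58% in most replicates, limit read from the data, passing the limit was not always enough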;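 further: all wells also contain fluconazole at 8 µg/ml as a sub-toxic cotreatment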
Beta cell apopt = inhibitors of cytokine-induced beta cell apoptosis, primary screen, luminescence. INS-1E cytokine-induced death, ATP luminescence, 48 h; percent of positive-control rescue, neutral wells zero. protection from apoptosis, % (test concentration not listed). 300,000 tested, 0.8% active;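 active means Every replicate reaches about 75%, or at least half do and their mean reaches it too, limit read from the data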;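 further: higher means more ATP so stronger rescue from cytokine killing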
T cruzi inh = inhibitors of intracellular T. cruzi growth, primary screen, luminescence, NIH3T3 host cells; T. cruzi beta-gal in NIH3T3, 90 h; AID 1885, 2009; inhibition, % (concentration not given with the values); 300,000 tested, 1.4% active;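 active means mean inhibition across valid replicates above about 55%, limit read from the data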;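 further: signal also drops with host cell toxicity which is not excluded here; higher percent means less beta-gal luminescence so fewer parasites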
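Assay system: NIH/3T3 fibroblasts plus reporter T. cruzi. Amount: NIH/3T3 cells, 5,000 per well. Buffer or medium: DMEM, 2% fetal bovine serum. Doses: compound pinned at 50 nL/well, DMSO. Schedule: ≥90 h infection period, 3 h prior cell attachment. Signal: luminescent β-galactosidase signal after 60 min lysis. Read-out: parasite load inhibition, %.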
CSC inhib = cancer stem cell viability inhibitors, primary screen, luminescence; inhibition, % at 7.5 µM; 300,000 tested, 1.1% active; cancer stem cell-like cells viability; AID 2717, 2010; in the data active means inhibition above about 75%; tested in HMLE shEcad cells
SKKanGAS inh = S. pyogenes SKKanGAS growth inhibitors in kanamycin, primary screen, streptokinase expression inhibitor project, SKKanGAS strain, BacTiter-Glo luminescence. 6 h. inhibition, % at 7.5 µM. 300,000 tested, 1.3% active;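 active means mean replicate score, as percent of positive control median, at least 50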;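 further: strain carries kanamycin resistance gene driven by streptokinase promoter and grows in 40 µg/ml kanamycin; loss of luminescence reflects streptokinase promoter inhibition or plain growth inhibition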
Mdm2 MdmX conf = Mdm2-MdmX complex disruptors, retested hits, confirmation, luminescence, single concentration. shares compounds with Mdm2 MdmX PPI. Mdm2-MdmX binding, luminescent assay. inhibition, % at 8 µM. 10,000 tested, 55% active. AID 489028, 2010; in the data active means inhibition above about 40%
FLuc counter = full-length luciferase signal inhibition, confirmation, counter-screen for Mdm2/MdmX interaction inhibitor project, cell-based, single concentration, SaOS-2 | shares compounds with Mdm2 MdmX PPI | SaOS-2 full-length luciferase counterscreen, luminescence | inhibition, % at 8 µM | 6,200 tested, 77% active;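 active means mean inhibition at 8 µM reaching about 37%, which flags the compound as non-specific, limit read from the data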;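 further: p53-null SaOS-2 cells with luciferase driven by a doxycycline-inducible promoter; compound on cells about two nights before reading with doxycycline added after day one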
A number is an active result; - = inactive; ? = inconclusive; . = not tested or not shown.

SMILES	Mdm2 MdmX PPI	Calb FLC	Beta cell apopt	T cruzi inh	CSC inhib	SKKanGAS inh	Mdm2 MdmX conf	FLuc counter
Cc1noc(NS(=O)(=O)c2ccc(NC(=O)C(F)(F)C(F)(F)C(F)(F)F)cc2)c1C	-	-	.	.	-	-	.	.
C#CCOc1ccc(C2C3=C(COC3=O)Nc3cc4c(cc32)OCO4)cc1OC (configuration not stated)	.	-	.	-	.	-	.	.
O=C(Cc1ccccc1)NCC(=O)N1CCN(c2ccccc2)CC1	-	-	-	-	-	-	.	.
O=C(NC1CCCC1)c1cnn2c(C(F)(F)F)cc(-c3ccc4c(c3)OCO4)nc12	62.2	-	.	-	-	-	-	.
CN(C)CCCNC(=O)/C=C/c1ccc2c(c1)OCO2	-	-	-	-	-	-	.	.
COc1ccc(Cn2c(-c3ccc(C)cc3)c[n+]3ccccc23)cc1	62.5	-	93.2	?	-	-	-	65.3
COc1ccc(/C=N/NC(=O)c2ccoc2C)cc1COc1c(C)cccc1C	75.5	-	-	-	-	-	-	.
CN1CCC(=C2c3ccccc3CCc3sccc32)CC1	60.1	-	.	-	-	-	-	.
COc1ccc(-c2ncncc2-c2csc(C)n2)c(O)c1OC	-	-	-	-	-	-	.	.
O=C(N/N=C(\CC(=O)c1cccs1)C(F)(F)F)c1ccncc1	66	-	-	-	-	-	-	.
COc1ccccc1-n1c(SCC(=O)Nc2ccc(NC(C)=O)cc2)nc2c([nH]c3ccccc32)c1=O	-	-	-	-	-	?	.	.
COc1ccccc1N(C)S(=O)(=O)c1ccc(C(=O)N2CCCC(C(F)(F)F)C2)cc1 (configuration not stated)	-	-	.	-	-	-	.	.
COc1cc2nc(NC(=O)c3ccc(Cl)cc3)sc(=O)c2cc1OC	69	-	-	-	-	-	-	.
N#CCSc1nnc(COc2cccc3ccccc23)n1-c1ccccc1	-	-	.	-	-	.	.	.
COc1ccc(C(=O)/C=C/c2ccc(O)cc2)c(O)c1C/C=C(\C)CCC=C(C)C	68	.	.	.	.	.	-	.
CCc1ccc2nc(Nc3nc(COC)cc(=O)[nH]3)nc(C)c2c1	-	-	.	-	.	-	.	.
O=S(=O)(c1ccc2ccccc2c1)N1CCN(CCO)CC1	-	-	-	-	-	-	.	.
COc1ccc(NC(=O)Nc2cccc3c2O[C@@H](CN(C)CC2CCCCC2)[C@@H](C)CN([C@H](C)CO)C3=O)cc1	-	.	-	.	-	.	.	.
Cc1cc(N/N=C/c2cccc(Cl)c2)nc(-n2nc(C)cc2C)n1	64.0	-	103.2	-	-	103.5	-	.
O=C(CN1C(=O)c2ccccc2S1(=O)=O)N1CCc2ccccc2C1	55	-	-	-	-	-	-	77
Cc1ccc(COc2ccc(/C=N/NC(=O)c3nnn(-c4nonc4N)c3COc3ccc(F)cc3)cc2)cc1	-	-	-	-	-	-	.	.
COc1ccc(OC(=O)C(C)N2C(=O)c3ccccc3C2=O)cc1 (configuration not stated)	-	-	.	-	.	-	.	.
CSc1c(CC(=O)Nc2ccccc2Cl)n(Cc2ccccc2)c2ccccc12	58.3	-	-	.	-	-	-	.
Cc1ccc(C(=O)O/N=C/c2c(N3CCOCC3)n(C)c3ccccc23)cc1	51.4	110.1	98.8	56.1	-	-	40.5	-
C[C@@H]1CN([C@H](C)CO)C(=O)c2cc(NC(=O)C3CCCCC3)ccc2O[C@@H]1CN(C)Cc1ccc(C(F)(F)F)cc1	-	.	-	.	-	.	.	.
SMILES	Mdm2 MdmX PPI	Calb FLC	Beta cell apopt	T cruzi inh	CSC inhib	SKKanGAS inh	Mdm2 MdmX conf	FLuc counter
COc1ccc(OCc2n(CC(=O)OC3CC(C)CCC3C(C)C)c3ccccc3[n+]2C)cc1 (configuration not stated)	94	-	100	-	-	-	97	59
CCOC(=O)C1=C(C)Nc2ccccc2N=C1NC(=O)c1oc2ccccc2c1COC	59.0	.	-	.	-	.	50.0	77.2
O=C(CCS(=O)(=O)c1ccc(Cl)cc1)Nc1nc(-c2cccnc2)cs1	70.4	-	.	-	-	-	-	71.9
CCN(CC)c1ccc(N2C(=O)CSC2=S)cc1	-	-	-	-	-	-	.	.
c1ccc(N2CCN(c3nc(-c4ccccn4)nc4ccccc34)CC2)cc1	59	-	93	-	-	100	-	.
Cc1noc(C)c1NC(=O)N(C)C[C@H]1Oc2c(NS(=O)(=O)c3cn(C)cn3)cccc2C(=O)N([C@H](C)CO)C[C@@H]1C	-	.	-	.	-	.	.	.
O=C(CCNS(=O)(=O)c1ccccc1)NNC(=O)COc1ccccc1F	-	.	-	.	-	.	.	.
CCC(CC)c1nnc(NC(=O)CCc2ccccc2OC)s1	-	-	-	-	-	-	.	.
O=C(c1cccc(S(=O)(=O)NCc2ccccc2)c1)N1CCN(c2cccc(C(F)(F)F)c2)CC1	62.3	-	-	-	-	-	70.0	55.5
O=C(CCl)Nc1ccc(N=Nc2ccccc2)cc1	.	-	.	-	.	-	.	.
CC(=O)Oc1c(C)cc(Cl)cc1C(=O)Nc1ccc([N+](=O)[O-])cc1Cl	99	.	106	-	120	.	81	-
COc1cc(CNCCN2CCOCC2)ccc1OCc1ccc(Cl)cc1Cl	53.5	-	-	-	.	-	-	.
COc1cc(C#Cc2c(-c3cncn3C)n(C)c3ccc(-c4cnc(N5CCOCC5)nc4)cc23)cc(OC)c1	81	.	-	.	.	.	-	.
COc1cc(/C=C(\C#N)c2nc3ccccc3[nH]2)cc(Br)c1OCc1ccccc1	-	-	-	-	-	-	.	.
CCCCOC(=O)Nc1nc2ccc([N+](=O)[O-])cc2s1	-	-	-	-	-	-	.	.
CCCNS(=O)(=O)c1cccc(C(=O)OCc2cc(=O)oc3cc(OC)ccc23)c1	69.7	-	-	-	-	-	56.2	66.0
CCOc1cc(-c2nc(-c3ccccc3)c(-c3cc([N+](=O)[O-])ccc3C)[nH]2)ccc1O	57	-	-	57	.	-	-	.
COc1ccc(C)cc1-n1c(=O)c2ccccc2c2ccccc2c1=O	.	-	.	-	.	-	.	.

Source: PubChem BioAssay (several laboratories)
